Test results from ChEMBL document CHEMBL1122987, “Synthesis and central dopaminergic effects of N-(4,6-dimethyl-2-pyridinyl)benzamides” (1985).

Key:
Mus musculus [1] = species: Mus musculus; experiment: Antipsychotic effect was tested against motility scores in reserpinized mice at a control value of 11; type: functional
Mus musculus [2] = species: Mus musculus; experiment: Antipsychotic effect was tested against motility scores in naive mice at a control value of 815; type: functional
Rattus norvegicus [3] = species: Rattus norvegicus; experiment: Compound was evaluated for the homovanillic acid levels of rats corpus striata by 11 determinations; type: functional
In short: (§1)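 Male Wistar C.F. rats (200 ± 20 g); corpus striatum removed 5 h after dosing, HVA extracted from tissue and measured fluorimetrically, expressed as µg/g. Controls got acacia gum suspension; means ± SEM, Student's t test vs controls.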

Mus musculus [4] = species: Mus musculus; experiment: Motility against number of interrupted beams in 1 hour in naive mice by 10 determinations; type: functional
Rattus norvegicus [5] = species: Rattus norvegicus; experiment: Compound was evaluated for the homovanillic acid levels of rats limbic system by 7 determinations; type: functional
In short: (§2)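 Male Wistar C.F. rats (200 ± 20 g); limbic system dissected 5 h post-dose, HVA extracted and determined by fluorimetry (µg/g tissue). Vehicle controls received acacia gum aqueous suspension; means ± SEM, Student's t test.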

Mus musculus [6] = species: Mus musculus; experiment: Motility against number of interrupted beams in 1 hr in reserpine & apomorphine treated mice by 10 determinations; type: functional
In short: (§3)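 Mice reserpinized (10 mg/kg ip), then apomorphine 2 mg/kg ip given 20 h later; benzamide dosed 1 h before apomorphine. Individual photocell beam interruptions recorded for 60 min after apomorphine. Controls received acacia gum aqueous suspension; means ± SEM, Student's t test vs controls.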

Mus musculus [7] = species: Mus musculus; experiment: Motility against number of interrupted beams in 1 hour in reserpine treated mice by 4 determinations.; type: functional
Mus musculus [8] = species: Mus musculus; experiment: Antipsychotic effect was tested against motility scores in reserpinized mice at a control value of 11; toxic; type: functional, organism-based
Rattus norvegicus [9] = species: Rattus norvegicus; experiment: Compound was evaluated for the homovanillic acid levels of rats corpus striata by 7 determinations; type: functional; in short: as §1
Mus musculus [10] = species: Mus musculus; experiment: Motility against number of interrupted beams in 1 hr in reserpine & apomorphine treated mice by 9 determinations; type: functional; in short: as §3
Mus musculus [11] = species: Mus musculus; experiment: Motility against number of interrupted beams in 1 hour in naive mice by 9 determinations; type: functional
Mus musculus [12] = species: Mus musculus; experiment: Motility against number of interrupted beams in 1 hour in reserpine treated mice by 4 determinations; type: functional
Rattus norvegicus [13] = species: Rattus norvegicus; experiment: Compound Evaluated for the homovanillic acid levels of rats limbic system by 12 determinations; type: functional; in short: as §2
Rattus norvegicus [14] = species: Rattus norvegicus; experiment: Compound Evaluated for the homovanillic acid levels of rats corpus striata by 12 determinations; type: functional; in short: as §1
Mus musculus [15] = species: Mus musculus; experiment: Motility of the Compound was tested against number of interrupted beams in 1 hr in reserpine & apomorphine treated mice by 14 determinations; type: functional; in short: as §3
Mus musculus [16] = species: Mus musculus; experiment: Motility of the Compound was tested against number of interrupted beams in 1 hour in reserpine treated mice by 8 determinations; type: functional
Mus musculus [17] = species: Mus musculus; experiment: Motility against number of interrupted beams in 1 hour in naive mice by 13 determinations; type: functional
Rattus norvegicus [18] = species: Rattus norvegicus; experiment: Compound was evaluated for the homovanillic acid levels of rats limbic system by 17 determinations; type: functional; in short: as §2
Mus musculus [19] = species: Mus musculus; experiment: Motility against number of interrupted beams in 1 hr in reserpine & apomorphine treated mice by 11 determinations; type: functional; in short: as §3
Mus musculus [20] = species: Mus musculus; experiment: Motility against number of interrupted beams in 1 hour in naive mice by 15 determinations; type: functional
Rattus norvegicus [21] = species: Rattus norvegicus; experiment: Compound was evaluated for the homovanillic acid levels of rats corpus striata by 18 determinations; type: functional; in short: as §1
Mus musculus [22] = species: Mus musculus; experiment: Motility against number of interrupted beams in 1 hour in reserpine treated mice by 13 determinations; type: functional
Rattus norvegicus [23] = species: Rattus norvegicus; experiment: Compound was evaluated for the homovanillic acid levels of rats limbic system by 15 determinations; type: functional; in short: as §2
Mus musculus [24] = species: Mus musculus; experiment: Motility against number of interrupted beams in 1 hour in reserpine treated mice by 9 determinations.; type: functional
Rattus norvegicus [25] = species: Rattus norvegicus; experiment: Compound was evaluated for the homovanillic acid levels of rats corpus striata by 14 determinations; type: functional; in short: as §1
Mus musculus [26] = species: Mus musculus; experiment: Motility against number of interrupted beams in 1 hr in reserpine & apomorphine treated mice by 21 determinations; type: functional; in short: as §3
Rattus norvegicus [27] = species: Rattus norvegicus; experiment: Compound was evaluated for the homovanillic acid levels of rats limbic system by 8 determinations; type: functional; in short: as §2
Mus musculus [28] = species: Mus musculus; experiment: Motility of the Compound was tested against number of interrupted beams in 1 hr in reserpine & apomorphine treated mice by 12 determinations; type: functional; in short: as §3
Mus musculus [29] = species: Mus musculus; experiment: Motility of the Compound was tested against number of interrupted beams in 1 hour in naive mice by 10 determinations; type: functional
Rattus norvegicus [30] = species: Rattus norvegicus; experiment: Compound was evaluated for the homovanillic acid levels of rats Corpus striata by 7 determinations; type: functional; in short: as §1
Rattus norvegicus [31] = species: Rattus norvegicus; experiment: Compound was evaluated for the homovanillic acid levels of rats limbic system by 6 determinations; type: functional; in short: as §2

| Structure (SMILES) | Motility (Mus musculus [1]) | Motility (Mus musculus [2]) | other results |
| --- | --- | --- | --- |
| Cc1cc(C)nc(NC(=O)c2ccccc2Cl)c1 | 4 | 875 |  |
| CCN(C(=O)c1ccc(F)cc1)c1cc(C)cc(C)n1 | 29 | 965 |  |
| Cc1cc(C)nc(NC(=O)c2ccccc2O)c1 | 0 | 747 |  |
| Cc1cccc(C(=O)Nc2cc(C)cc(C)n2)c1 | 0 | 505 |  |
| Cc1cc(C)nc(NC(=O)c2cccc(Br)c2)c1 | 21 | 826 |  |
| Cc1cc(C)nc(NC(=O)c2ccc(N)cc2)c1 | 9 | 337 | HVA level (Rattus norvegicus [3]): 0.308 µg/g; Motility (Mus musculus [4]): 439; HVA level (Rattus norvegicus [5]): 0.268 µg/g; Motility (Mus musculus [6]): 385; Motility (Mus musculus [7]): 0 |
| CC(=O)Nc1ccc(C(=O)Nc2cc(C)cc(C)n2)cc1 | 12 | 522 |  |
| Cc1cc(C)nc(NC(=O)c2cccc([N+](=O)[O-])c2)c1 | 15 | 634 |  |
| Cc1cc(C)nc(NC(=O)c2ccc(Br)cc2)c1 | 0 | 797 |  |
| Cc1cc(C)nc(NC(=O)c2ccc([N+](=O)[O-])cc2)c1 | 0 | 746 |  |
| Cc1cc(C)nc(N(C)C(=O)c2ccccc2)c1 |  | 796 | Motility (Mus musculus [8]): Toxic |
| CC(=O)Nc1cccc(C(=O)Nc2cc(C)cc(C)n2)c1 | 8 | 777 |  |
| COc1cccc(C(=O)Nc2cc(C)cc(C)n2)c1 | 0 | 822 |  |
| Cc1cc(C)nc(NC(=O)c2cccc(C(F)(F)F)c2)c1 | 4 | 661 |  |
| Cc1cc(C)nc(NC(=O)c2ccc(F)cc2)c1 | 113 | 291 | HVA level (Rattus norvegicus [9]): 0.667 µg/g; Motility (Mus musculus [10]): 491; HVA level (Rattus norvegicus [5]): 0.194 µg/g; Motility (Mus musculus [11]): 299; Motility (Mus musculus [12]): 118.2 |
| COc1ccc(Cl)cc1C(=O)Nc1cc(C)cc(C)n1 | 19 | 748 |  |

| Structure (SMILES) | Motility (Mus musculus [1]) | Motility (Mus musculus [2]) | other results |
| --- | --- | --- | --- |
| Cc1cc(C)nc(NC(=O)c2cccc(N)c2)c1 | 4 | 652 |  |
| CCCN(C(=O)c1ccccc1)c1cc(C)cc(C)n1 | 8 | 780 |  |
| Cc1cc(C)nc(NC(=O)c2ccccc2)c1 | 83 | 450 | HVA level (Rattus norvegicus [13]): 0.297 µg/g; HVA level (Rattus norvegicus [14]): 0.504 µg/g; Motility (Mus musculus [15]): 642; Motility (Mus musculus [16]): 85.1; Motility (Mus musculus [17]): 427 |
| CCN(C(=O)c1ccccc1)c1cc(C)cc(C)n1 | 31 | 914 |  |
| COc1ccc(S(C)(=O)=O)cc1C(=O)Nc1cc(C)cc(C)n1 | 2 | 755 |  |
| CCS(=O)(=O)c1ccc(OC)c(C(=O)Nc2cc(C)cc(C)n2)c1 | 16 | 841 |  |
| CCN(C(=O)c1cccc(Cl)c1)c1cc(C)cc(C)n1 | 21 | 941 |  |
| Cc1cc(C)nc(NC(=O)c2cccc(Cl)c2)c1 | 52 | 617 | HVA level (Rattus norvegicus [18]): 0.141 µg/g; Motility (Mus musculus [19]): 727; Motility (Mus musculus [20]): 577; HVA level (Rattus norvegicus [21]): 0.396 µg/g; Motility (Mus musculus [22]): 41.2 |
| Cc1cc(C)nc(NC(=O)c2ccc(Cl)cc2)c1 | 72 | 630 | Motility (Mus musculus [4]): 619; HVA level (Rattus norvegicus [23]): 0.355 µg/g; Motility (Mus musculus [24]): 73.4; HVA level (Rattus norvegicus [25]): 0.644 µg/g; Motility (Mus musculus [26]): 577 |
| CCN(CC)CCNC(=O)c1cc(Cl)c(N)cc1OC [METOCLOPRAMIDE] |  |  | HVA level (Rattus norvegicus [9]): 2.531 µg/g; HVA level (Rattus norvegicus [27]): 0.618 µg/g; Motility (Mus musculus [28]): 63; Motility (Mus musculus [29]): 126 |
| CSc1ccc(C(=O)Nc2cc(C)cc(C)n2)cc1 | 0 | 770 |  |
| COc1ccc(C(=O)Nc2cc(C)cc(C)n2)cc1 | 0 | 456 |  |
| CCN1CCCC1CNC(=O)c1cc(S(=O)(=O)CC)ccc1OC (stereo unspecified) [SULTOPRIDE] |  |  | HVA level (Rattus norvegicus [30]): 1.898 µg/g; Motility (Mus musculus [4]): 135; Motility (Mus musculus [19]): 152; HVA level (Rattus norvegicus [31]): 0.493 µg/g |
| COc1ccccc1C(=O)Nc1cc(C)cc(C)n1 | 7 | 646 |  |
| CCOc1ccc(C(=O)Nc2cc(C)cc(C)n2)cc1 | 4 | 552 |  |
